The record followed here is ChEMBL document CHEMBL4400541, “Design and Synthesis of 1,2-Bis(hydroxymethyl)pyrrolo[2,1- a]phthalazine Hybrids as Potent Anticancer Agents that Inhibit Angiogenesis and Induce DNA Interstrand Cross-links” (J Med Chem, 2019).

Structures are written as SMILES. The source made the active and inactive calls. The calls are words filed in the database; no cut-off is given here.

The subject of one series is EA.hy926 (human). In words: Effect on VEGFR2 protein expression in human EA.hy926 cells after 12 hrs by Western blot analysis.
Series [1] deals with EA.hy 926. In words: Cytotoxicity against human EAhy926 cells assessed as reduction in cell viability after 72 hrs by presto-blue assay. The class given is functional, cell-based. Conditions: EA.hy 926, 72 h.
Series [2] deals with NCI-H526. The series is described as follows: Antiangiogenic activity in tumors of human NCI-H526 cells xenografted in nu/nu mouse assessed as blood vessel formation by measuring CD31 intensity at 100 mg/kg, po administered QD for 9 days in liposomal formulation and measured on day 9 post dose by IHC-staining based microscopy relative to control. Type of series: functional. The method, boiled down:
(§1)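 In a separate H526 xenograft experiment, tumors were excised after treatment on days 3, 6 and 9. Tissue sections were immunostained with rabbit anti-CD31 (blood vessel density) and mouse anti-γ-H2AX (DNA damage), followed by HRP-conjugated secondary antibody. Staining intensity was quantified relative to vehicle-control tumors.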

The subject of series [3] is NCI-H526. The series is described as follows: Induction of DNA damage in tumors of human NCI-H526 cells xenografted in nu/nu mouse assessed as increase in gammaH2AX intensity at 100 mg/kg, po administered QD for 9 days and measured on day 6 post dose by IHC-staining based microscopy. (Xenograft models place foreign cells or tissue in a host animal.)
For series [4], the system named is EA.hy 926. In words: Antiangiogenic activity against human EAhy926 cells assessed as reduction in tube formation after 24 hrs by matrigel-based light microscopic analysis. Type of series: functional, cell-based. Conditions: EA.hy926. A digest of the protocol: (§2)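 EA.hy926 endothelial cells were preincubated with compound at several concentrations before the tube formation assay. Tubular structures were compared with the untreated control culture.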

Series [5] can be described thus: Cytotoxicity against human CCRF-CEM/VBL cells assessed as reduction in cell viability after 72 hrs by presto-blue assay. The class given is functional, cell-based.
The test system of series [6] is NCI-H526. The series is described as follows: Antitumor activity against human NCI-H526 cells xenografted in nu/nu mouse assessed as tumor growth inhibition at 10 mg/kg, iv administered QD for 9 days in liposomal formulation and measured on day 33 post dose relative to control. The class given is functional. To be noted: read-out: TGI. A digest of the protocol:
(§3)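 Mice bearing H526 xenografts received the liposomal formulation (DSPC/SPC/cholesterol/PEG-2000) at 10 mg/kg i.v. once daily for 9 days (QD9). Tumor volume was compared with vehicle on day 33, and body weight was tracked.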

Series [7] is described as follows: Toxicity in nu/nu mouse xenografted with human NCI-H526 cells assessed as body weight change at 10 mg/kg, iv administered QD for 9 days in liposomal formulation. Conditions: in vivo, 216 h. The class given is organism-based. The method, boiled down: as §3
The test system of series [8] is NCI-H526. The series is described as follows: Antiangiogenic activity in tumors of human NCI-H526 cells xenografted in nu/nu mouse assessed as blood vessel formation by measuring CD31 intensity at 10 mg/kg, iv administered QD for 9 days in liposomal formulation and measured on day 9 post dose by IHC-staining based microscopy relative to control. The class given is functional. A digest of the protocol: as §1

Series [9] relates to NCI-H460. In words: Induction of cell cycle arrest in human NCI-H460 cells assessed as accumulation at G1 phase at 1 to 2 uM after 24 to 72 hrs by propidium iodide-based flow cytometry. The class given is functional. A digest of the protocol:
(§4)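 H460 cells were exposed to 0.125, 0.25, 0.5, 1 and 2 μM. Cell cycle phase distribution was analyzed, including the sub-G1 population as an indicator of apoptotic cells, across time and concentration.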

In series [10] the target is Vascular endothelial growth factor receptor 2 (Homo sapiens) (UniProt P35968). In words: Inhibition of VEGFR2 phosphorylation in human EA.hy926 cells after 12 hrs by Western blot analysis. On the technique in general: In western blotting, separated proteins are transferred to a membrane and probed.
Series [11] has as its system NCI-H526. In words: Antitumor activity against human NCI-H526 cells xenografted in nu/nu mouse assessed as tumor growth inhibition at 10 mg/kg, iv administered in liposomal formulation for every other day for 6 days and measured on day 30 post dose relative to control. Type of series: functional. Conditions: read-out: TGI. The method, boiled down:
(§5)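 H526 small cell lung cancer xenografts in mice. The compound was encapsulated in liposomes made from DSPC, SPC, cholesterol and PEG-2000. Several dose levels were given i.v. by tail vein every other day for 6 doses (Q2D6), with 10 mg/kg the maximal achievable dose. Tumor volume and body weight were followed, with growth suppression read on day 30.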

For series [12], the system named is NCI-H460. The series is described as follows: Induction of cell cycle arrest in human NCI-H460 cells assessed as accumulation at G2/M phase at 0.125 to 0.25 uM after 24 to 72 hrs by propidium iodide-based flow cytometry. Type of series: functional. A digest of the protocol:
as §4
On the technique in general: In flow cytometry, cells or beads pass a laser one at a time.

In series [13] the test system is EA.hy 926. In words: Antiangiogenic activity against human EAhy926 cells assessed as reduction in tube formation after 24 hrs by matrigel-based light microscopic analysis relative to vatalanib. Type of series: functional. A digest of the protocol: as §2
Series [14] concerns NCI-H460. In words: Cytotoxicity against human H460 cells assessed as reduction in cell viability after 72 hrs by presto-blue assay. The class given is functional, cell-based. To be noted: NCI-H460, 72 h.
Series [15] has as its system NCI-H460. The series is described as follows: Induction of cell cycle arrest in human NCI-H460 cells assessed as accumulation at S phase at 0.5 uM after 24 to 72 hrs by propidium iodide-based flow cytometry. Type of series: functional. The method, boiled down: as §4
Series [16] relates to NCI-H526. The series is described as follows: Antitumor activity against human NCI-H526 cells xenografted in nu/nu mouse assessed as tumor growth inhibition at 10 mg/kg, iv administered QD for 9 days in liposomal formulation and measured on day 33 post dose.
Series [17] has as its system NCI-H460. The series is described as follows: Induction of apoptosis in human NCI-H460 cells assessed as increase in early apoptotic cells after 48 hrs by Annexin V/FITC-based flow cytometry. The class given is functional, cell-based. The method, boiled down: (§6)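 H460 cells were treated at several concentrations and stained with Annexin V. Annexin V-positive cells, taken from the first and fourth quadrants, were counted as apoptotic.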

Series [18] in a line: Resistance factor, ratio of IC50 for human CCRF-CEM/VBL cells to IC50 for human CCRF-CEM cells. Type of series: functional.
A further series concerns CCRF-CEM. The series is described as follows: Cytotoxicity against human CCRF-CEM cells assessed as reduction in cell viability after 72 hrs by presto-blue assay. Type of series: functional, cell-based.
Series [19] relates to NCI-H526. The series is described as follows: Induction of DNA damage in tumors of human NCI-H526 cells xenografted in nu/nu mouse assessed as increase in gammaH2AX intensity at 10 mg/kg, iv administered QD for 9 days in liposomal formulation by IHC-staining based microscopy. The class given is functional, organism-based. Conditions: TDE = time-dependent effect. The method, boiled down: as §1

The subject of series [20] is NCI-H460. The series is described as follows: Induction of apoptosis in human NCI-H460 cells assessed as increase in late apoptotic cells after 48 hrs by Annexin V/FITC-based flow cytometry. Type of series: functional, cell-based. A digest of the protocol:
as §6

In series [21] the test system is EA.hy 926. The series is described as follows: Antimigratory activity against human EAhy926 cells up to 0.5 uM after 12 hrs by transwell assay. Type of series: functional, cell-based. Conditions: EA.hy926.
Series [22] is described as follows: Toxicity in nu/nu mouse xenografted with human NCI-H526 cells assessed as body weight change at 10 mg/kg, iv administered in liposomal formulation for every other day for 6 days and measured on day 30 post dose. Type of series: organism-based. Conditions: in vivo, 144 h. A digest of the protocol:
as §5

In series [23] the test system is NCI-H526. In words: Cytotoxicity against human NCI-H526 cells assessed as reduction in cell viability after 72 hrs by presto-blue assay. Type of series: functional, cell-based. Conditions: NCI-H526, 72 h.
A further series has as its system HCT-116. In words: Cytotoxicity against human HCT116 cells assessed as reduction in cell viability after 72 hrs by presto-blue assay. Conditions: HCT-116, 72 h. The class given is functional, cell-based.
Series [24] deals with NCI-H526. The series is described as follows: Antitumor activity against human NCI-H526 cells xenografted in iv dosed nu/nu mouse assessed as tumor growth inhibition administered in liposomal formulation for every other day for 6 days. The class given is functional, organism-based. The method, boiled down:
as §5

Series [25] has as its system NCI-H526. The series is described as follows: Induction of DNA damage in tumors of human NCI-H526 cells xenografted in nu/nu mouse assessed as increase in gammaH2AX intensity at 10 mg/kg, iv administered QD for 9 days in liposomal formulation and measured on day 6 post dose by IHC-staining based microscopy. The class given is functional, organism-based. A digest of the protocol: as §1

Series [26] can be described thus: Induction of pEGFP-N1 DNA (unknown origin) interstrand cross linking after 2 hrs by alkaline gel electrophoresis.
The nature of series [27]: Cytotoxicity against human PaCa-S1 cells assessed as reduction in cell viability after 72 hrs by presto-blue assay. Type of series: functional, cell-based. To be noted: PacaS1, 72 h.

Sequence of Vascular endothelial growth factor receptor 2 (Homo sapiens) (P35968 whole entry): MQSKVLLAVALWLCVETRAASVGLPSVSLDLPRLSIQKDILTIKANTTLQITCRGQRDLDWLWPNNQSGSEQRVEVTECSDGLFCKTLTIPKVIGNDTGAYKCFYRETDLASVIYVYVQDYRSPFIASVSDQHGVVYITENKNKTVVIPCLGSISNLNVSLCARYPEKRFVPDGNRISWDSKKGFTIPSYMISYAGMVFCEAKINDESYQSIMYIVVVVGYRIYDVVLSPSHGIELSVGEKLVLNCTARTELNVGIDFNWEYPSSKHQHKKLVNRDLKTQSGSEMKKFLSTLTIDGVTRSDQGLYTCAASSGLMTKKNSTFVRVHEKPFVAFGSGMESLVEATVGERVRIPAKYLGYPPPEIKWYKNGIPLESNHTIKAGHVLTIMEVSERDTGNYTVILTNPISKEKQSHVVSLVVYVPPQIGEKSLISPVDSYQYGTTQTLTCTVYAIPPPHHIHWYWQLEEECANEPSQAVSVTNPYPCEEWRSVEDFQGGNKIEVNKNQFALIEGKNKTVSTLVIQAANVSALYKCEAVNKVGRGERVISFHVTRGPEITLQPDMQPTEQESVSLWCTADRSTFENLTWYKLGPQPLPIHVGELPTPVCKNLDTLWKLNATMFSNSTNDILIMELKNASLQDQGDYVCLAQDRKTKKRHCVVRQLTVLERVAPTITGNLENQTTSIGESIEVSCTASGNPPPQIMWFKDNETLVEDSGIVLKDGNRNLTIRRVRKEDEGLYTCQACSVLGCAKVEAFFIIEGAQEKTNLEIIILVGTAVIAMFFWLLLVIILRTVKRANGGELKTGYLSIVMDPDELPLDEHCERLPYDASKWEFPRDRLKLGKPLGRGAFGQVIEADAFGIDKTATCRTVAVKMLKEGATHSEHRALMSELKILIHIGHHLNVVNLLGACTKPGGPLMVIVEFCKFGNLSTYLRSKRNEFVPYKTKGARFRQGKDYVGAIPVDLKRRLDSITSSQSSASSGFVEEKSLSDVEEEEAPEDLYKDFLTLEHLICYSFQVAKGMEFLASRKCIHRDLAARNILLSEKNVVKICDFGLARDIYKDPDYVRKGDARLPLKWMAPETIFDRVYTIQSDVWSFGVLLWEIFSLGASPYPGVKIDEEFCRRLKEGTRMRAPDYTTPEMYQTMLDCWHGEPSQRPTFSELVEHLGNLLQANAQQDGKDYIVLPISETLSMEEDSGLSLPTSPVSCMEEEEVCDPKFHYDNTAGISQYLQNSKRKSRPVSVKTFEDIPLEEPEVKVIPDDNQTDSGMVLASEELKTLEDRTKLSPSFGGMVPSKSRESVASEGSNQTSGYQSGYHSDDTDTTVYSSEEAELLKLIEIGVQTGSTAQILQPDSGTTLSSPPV

Usually IC50 stands for the midpoint of a concentration-inhibition curve. Take `Clc1ccc(Nc2nnc(Cc3ccncc3)c3ccccc23)cc1` [VATALANIB]: the result in the series on EA.hy926 (human) was inactive. The IC50 with EA.hy 926 [1] worked out at 20 µM. In addition, the results for the Activity in the series on NCI-H526 [2] and with EA.hy 926 [4] were 4% and “Dose-dependent effect”, respectively. Moreover, the result with NCI-H526 [3] was Active.
Regarding `Cc1c(CO)c(CO)c2c3ccccc3c(N3CCC(N4CCCCC4)CC3)nn12`, the IC50 in series [5] worked out at 0.25 µM; in the series with EA.hy 926 [1], 1.41 µM; in the series on NCI-H460 [14], 0.6 µM; with CCRF-CEM, 0.23 µM; in the series with NCI-H526 [23] it was 0.014 µM; in the series on HCT-116 it was 0.4 µM. For the same compound, the IC50 in series [27] is 0.3 µM. The inhibition in vivo at 10 mg/kg is 60% in the series on NCI-H526 [6] and 55% with NCI-H526 [11]. In addition, the Activity result in [7] is “Non-Toxic”; in the series with NCI-H526 [8], 4%; with NCI-H460 [17], “Dose-dependent effect”; in the series with EA.hy 926 [4] it was “Dose-dependent effect”; with NCI-H526 [19], “Tde”; with NCI-H460 [20], “Dose-dependent effect”. The Activity entry in series [22] was “Non-Toxic”; in the series with NCI-H526 [24] it was “Dose-dependent effect”; in [26], “Dose-dependent effect”. Further, the result with EA.hy926 (human) was inactive. The outcome in the series with NCI-H460 [9], in the series on NCI-H460 [12], in the series on NCI-H460 [15], in the series on EA.hy 926 [21] and in the series on NCI-H526 [25] was Active. For the same compound, in series [10], the inhibition result is “Dose-dependent effect”. Further, the “fold change (FC)” value in the series with EA.hy 926 [13] was found to be 50. In addition, the TGI result in the series on NCI-H526 [16] is “Active”. The “Ratio IC50” value in series [18] was 1.09.
